Test results from ChEMBL document CHEMBL1800022, “Structure-activity relationships of a series of analogues of the RFamide-related peptide 26RFa” (J Med Chem, 2011).
Calls of active or inactive are those of the source. The rule behind the calls is not given here. Non-standard residues stand in square brackets, D forms with d. Residues, ends and D or L forms follow the SMILES beside them. *: point of attachment. NBn2 = c1ccc(CN(Cc2ccccc2)*)cc1; X3 = C1CCN(N(N2CCCCC2)*)CC1; hSer = N[C@@H](CCO)C(=O)O; 2Furoyl = O=C(c1ccco1)*; Nva = CCC[C@H](N)C(=O)O; Abu = CC[C@H](N)C(=O)O; NHBn = c1ccc(CN*)cc1; X1 = CCN(Cc1ccccc1)*; Bz = O=C(c1ccccc1)*

Key:
Assay type in all cases: functional, cell-based
[1] = molecular target: T1, Pyroglutamylated RF-amide peptide receptor (Homo sapiens) (UniProt Q96P65); experiment: Antagonist activity at DYKDDDDK-flagged human GPR103 receptor expressed in CHO-K1 cells co-expressing G-protein alpha16 assessed as inhibition of 26RFa-induced calcium mobilization after 2 mins by fluorometric analysis
T1 sequence (whole entry): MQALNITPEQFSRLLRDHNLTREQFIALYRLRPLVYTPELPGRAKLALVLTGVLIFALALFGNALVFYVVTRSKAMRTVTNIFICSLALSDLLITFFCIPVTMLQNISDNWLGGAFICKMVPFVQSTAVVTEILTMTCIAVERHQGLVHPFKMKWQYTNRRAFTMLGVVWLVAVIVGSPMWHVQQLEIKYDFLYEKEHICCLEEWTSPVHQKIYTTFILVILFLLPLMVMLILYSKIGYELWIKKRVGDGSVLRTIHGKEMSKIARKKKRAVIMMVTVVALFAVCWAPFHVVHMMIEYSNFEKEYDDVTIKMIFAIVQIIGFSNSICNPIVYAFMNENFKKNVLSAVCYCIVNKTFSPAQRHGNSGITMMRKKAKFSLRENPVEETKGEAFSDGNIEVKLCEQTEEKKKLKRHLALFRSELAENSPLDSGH
Method in brief: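 Same Gα16/flag-hGPR103 CHO-K1 cells, Fluo-4AM loading and HBSS/probenecid/HEPES buffer. Triplicates; IC50 reported as mean ± SEM of at least three experiments.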

[2] = molecular target: T1, Pyroglutamylated RF-amide peptide receptor (Homo sapiens); experiment: Agonist activity at DYKDDDDK-flagged human GPR103 receptor expressed in CHO-K1 cells co-expressing G-protein alpha16 assessed as stimulation of calcium mobilization at 10' -12 to 10^-5 M after 2 mins by fluorometric analysis
Method in brief: (§1)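 CHO-K1 cells stably expressing Gα16 and C-terminally flag-tagged human GPR103 (Geneticin-selected), plated at 40 000 cells/well 24 h before assay. Loaded with 2 μM Fluo-4AM for 1 h, washed, then 30 min in HBSS with 2.5 mM probenecid and 5 mM HEPES. Peptides added at 10^-12 to 10^-5 M final and fluorescence read for 2 min. Triplicates; EC50 from sigmoidal variable-slope fit, at least three experiments.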

[3] = molecular target: T2, Pyroglutamylated RF-amide peptide receptor (Homo sapiens, UniProt Q96P65); experiment: Agonist activity at DYKDDDDK-flagged human GPR103 receptor expressed in CHO-K1 cells co-expressing G-protein alpha16 assessed as stimulation of calcium mobilization after 2 mins by fluorometric analysis; method in brief: as §1
T2 sequence (Q96P65 whole entry): T1 sequence (whole entry)

Row | SMILES | inhibition [1] | Activity [2] | EC50 [3]
1 | N=C(N)NCCC[C@H](NC(=O)[C@@H](Cc1ccccc1)NC(=O)[C@H](CO)NC(=O)[C@H](Cc1ccccc1)NC(=O)CNC(=O)CN)C(=O)N[C@@H](Cc1ccccc1)C(N)=O | inactive | inactive | 
2 | N=C(N)NCCC[C@H](NC(=O)[C@H](Cc1ccccc1)NC(=O)[C@H](CO)NC(=O)[C@H](Cc1ccccc1)NC(=O)CNC(=O)CN)C(=O)N[C@@H](Cc1ccccc1)C(=O)NCc1ccccc1 (H-GGFSFRF-NHBn) | inactive | inactive | 
3 | C[C@H](NC(=O)[C@H](CCCNC(=N)N)NC(=O)[C@H](Cc1ccccc1)NC(=O)[C@H](CO)NC(=O)[C@H](Cc1ccccc1)NC(=O)CNC(=O)CN)C(N)=O (H-GGFSFRA-NH2) | inactive | inactive | 
4 | CC(C)C[C@H](NC(=O)[C@@H]1CCCN1)C(=O)NCC(=O)N[C@@H](CC(N)=O)C(=O)N[C@@H](CC(C)C)C(=O)N[C@@H](C)C(=O)N[C@@H](CCC(=O)O)C(=O)N[C@@H](CCC(=O)O)C(=O)N[C@@H](CC(C)C)C(=O)N[C@@H](CC(N)=O)C(=O)NCC(=O)N[C@@H](Cc1ccc(O)cc1)C(=O)N[C@@H](CO)C(=O)N[C@@H](CCCNC(=N)N)C(N)=O (H-PLGNLAEELNGYSR-NH2) | inactive | inactive | 
5 | N=C(N)NCCC[C@H](NC(=O)[C@H](Cc1ccccc1)NC(=O)[C@H](CO)NC(=O)[C@H](Cc1ccccc1)NC(=O)CNC(=O)CN)C(=O)N[C@H](Cc1ccccc1)C(N)=O | inactive | inactive | 
6 | N=C(N)NCCC[C@H](NC(=O)[C@H](Cc1ccccc1)NC(=O)[C@H](CO)NC(=O)[C@@H](N)Cc1ccccc1)C(=O)N[C@@H](Cc1ccccc1)C(N)=O (H-FSFRF-NH2) |  | inactive | 
7 | CC(C)C[C@H](NC(=O)[C@H](CC(N)=O)NC(=O)CNC(=O)[C@H](CC(C)C)NC(=O)[C@@H]1CCCN1C(=O)CNC(=O)[C@H](CO)NC(=O)[C@@H](N)[C@@H](C)O)C(=O)N[C@@H](C)C(=O)N[C@@H](CCC(=O)O)C(=O)N[C@@H](CCC(=O)O)C(=O)N[C@@H](CC(C)C)C(=O)N[C@@H](CC(N)=O)C(=O)NCC(=O)N[C@@H](Cc1ccc(O)cc1)C(=O)N[C@@H](CO)C(N)=O (H-TSGPLGNLAEELNGYS-NH2) | inactive | inactive | 
8 | CC(C)C[C@H](NC(=O)[C@H](CC(N)=O)NC(=O)CNC(=O)[C@H](CC(C)C)NC(=O)[C@@H]1CCCN1C(=O)CNC(=O)[C@H](CO)NC(=O)[C@@H](N)[C@@H](C)O)C(=O)N[C@@H](C)C(=O)N[C@@H](CCC(=O)O)C(=O)N[C@@H](CCC(=O)O)C(=O)N[C@@H](CC(C)C)C(=O)N[C@@H](CC(N)=O)C(=O)NCC(=O)N[C@@H](Cc1ccc(O)cc1)C(=O)N[C@@H](CO)C(=O)N[C@@H](CCCNC(=N)N)C(=O)N[C@@H](CCCCN)C(=O)N[C@@H](CCCCN)C(=O)NCC(=O)NCC(=O)N[C@@H](Cc1ccccc1)C(=O)N[C@@H](CO)C(=O)N[C@@H](Cc1ccccc1)C(=O)N[C@@H](CCCNC(=N)N)C(=O)N[C@@H](Cc1ccccc1)C(=O)N(N1CCCCC1)N1CCCCC1 (H-TSGPLGNLAEELNGYSRKKGGFSFRF-X3) |  |  | 282 nM
9 | CC(C)C[C@H](NC(=O)[C@H](Cc1ccccc1)NC(=O)CNC(=O)CN)C(=O)N[C@@H](Cc1ccccc1)C(=O)N[C@@H](CCCN=C(N)N)C(=O)N[C@@H](Cc1ccccc1)C(N)=O (H-GGFLFRF-NH2) |  |  | 1470 nM
10 | N=C(N)NCCC[C@H](NC(=O)[C@H](Cc1ccccc1)NC(=O)[C@H](CO)NC(=O)[C@H](Cc1ccccc1)NC(=O)CNC(=O)CN)C(=O)N[C@@H](Cc1ccccc1)C(N)=O |  |  | 739 nM
11 | CC[C@@H](C)[C@H](NC(=O)[C@H](Cc1ccccc1)NC(=O)CNC(=O)CN)C(=O)N[C@@H](Cc1ccccc1)C(=O)N[C@@H](CCCN=C(N)N)C(=O)N[C@@H](Cc1ccccc1)C(N)=O |  |  | 817 nM
12 | N=C(N)NCCC[C@H](NC(=O)[C@H](Cc1ccccc1)NC(=O)[C@H](CO)NC(=O)[C@H](Cc1ccccc1)NC(=O)CNC(=O)CNC(=O)c1ccccc1)C(=O)N[C@@H](Cc1ccccc1)C(N)=O (Bz-GGFSFRF-NH2) |  |  | 722 nM
13 | C[C@H](N)C(=O)NCC(=O)N[C@@H](Cc1ccccc1)C(=O)N[C@@H](CO)C(=O)N[C@@H](Cc1ccccc1)C(=O)N[C@@H](CCCNC(=N)N)C(=O)N[C@@H](Cc1ccccc1)C(N)=O (H-AGFSFRF-NH2) |  |  | 3350 nM
14 | NCC(=O)NCC(=O)N[C@@H](Cc1ccccc1)C(=O)N[C@@H](CO)C(=O)N[C@@H](Cc1ccccc1)C(=O)N[C@@H](CCCN=C(N)N)C(=O)N[C@@H](Cc1ccccc1)C(=O)N(N1CCCCC1)N1CCCCC1 (H-GGFSFRF-X3) |  |  | 1200 nM
15 | CCN(Cc1ccccc1)C(=O)[C@H](Cc1ccccc1)NC(=O)[C@H](CCCN=C(N)N)NC(=O)[C@H](Cc1ccccc1)NC(=O)[C@H](CO)NC(=O)[C@H](Cc1ccccc1)NC(=O)CNC(=O)CN (H-GGFSFRF-X1) |  |  | 1090 nM
16 | CC(C)C[C@H](NC(=O)[C@H](CC(N)=O)NC(=O)CNC(=O)[C@H](CC(C)C)NC(=O)[C@@H]1CCCN1C(=O)CNC(=O)[C@H](CO)NC(=O)[C@@H](N)[C@@H](C)O)C(=O)N[C@@H](C)C(=O)N[C@@H](CCC(=O)O)C(=O)N[C@@H](CCC(=O)O)C(=O)N[C@@H](CC(C)C)C(=O)N[C@@H](CC(N)=O)C(=O)NCC(=O)N[C@@H](Cc1ccc(O)cc1)C(=O)N[C@@H](CO)C(=O)N[C@@H](CCCNC(=N)N)C(=O)N[C@@H](CCCCN)C(=O)N[C@@H](CCCCN)C(=O)NCC(=O)NCC(=O)N[C@@H](Cc1ccccc1)C(=O)N[C@@H](CO)C(=O)N[C@@H](Cc1ccccc1)C(=O)N[C@@H](CCCNC(=N)N)C(=O)N[C@@H](Cc1ccccc1)C(N)=O (H-TSGPLGNLAEELNGYSRKKGGFSFRF-NH2) |  |  | 10.4 nM
17 | N=C(N)NCCC[C@H](NC(=O)[C@H](Cc1ccccc1)NC(=O)[C@H](CO)NC(=O)[C@H](Cc1ccccc1)NC(=O)CNC(=O)CNC(=O)[C@H](CCCCN)NC(=O)[C@H](CCCCN)NC(=O)[C@H](CCCNC(=N)N)NC(=O)[C@H](CO)NC(=O)[C@H](Cc1ccc(O)cc1)NC(=O)CN)C(=O)N[C@@H](Cc1ccccc1)C(N)=O (H-GYSRKKGGFSFRF-NH2) |  |  | 185 nM
18 | CC(C)C[C@H](NC(=O)[C@H](CC(N)=O)NC(=O)CNC(=O)[C@H](CC(C)C)NC(=O)[C@@H]1CCCN1C(=O)CNC(=O)[C@H](CO)NC(=O)[C@@H](N)[C@@H](C)O)C(=O)N[C@@H](C)C(=O)N[C@@H](CCC(=O)O)C(=O)N[C@@H](CCC(=O)O)C(=O)N[C@@H](CC(C)C)C(=O)N[C@@H](CC(N)=O)C(=O)NCC(=O)N[C@@H](Cc1ccc(O)cc1)C(=O)N[C@@H](CO)C(=O)N[C@@H](CCCNC(=N)N)C(=O)N[C@@H](CCCCN)C(=O)N[C@@H](CCCCN)C(=O)NCC(=O)NCC(=O)N[C@@H](Cc1ccccc1)C(=O)N[C@@H](CO)C(=O)N[C@@H](Cc1ccccc1)C(=O)N[C@@H](CCCNC(=N)N)C(=O)NCc1ccccc1 (H-TSGPLGNLAEELNGYSRKKGGFSFR-NHBn) |  |  | 67 nM
19 | NCCCC[C@H](NC(=O)[C@H](CCCCN)NC(=O)[C@H](CCCN=C(N)N)NC(=O)[C@@H](N)CO)C(=O)NCC(=O)NCC(=O)N[C@@H](Cc1ccccc1)C(=O)N[C@@H](CO)C(=O)N[C@@H](Cc1ccccc1)C(=O)N[C@@H](CCCN=C(N)N)C(=O)N[C@@H](Cc1ccccc1)C(N)=O (H-SRKKGGFSFRF-NH2) |  |  | 237 nM
20 | CCC[C@H](NC(=O)[C@H](Cc1ccccc1)NC(=O)CNC(=O)CN)C(=O)N[C@@H](Cc1ccccc1)C(=O)N[C@@H](CCCNC(=N)N)C(=O)N[C@@H](Cc1ccccc1)C(N)=O (H-GGF[Nva]FRF-NH2) |  |  | 233 nM
21 | C[C@H](NC(=O)CN)C(=O)N[C@@H](Cc1ccccc1)C(=O)N[C@@H](CO)C(=O)N[C@@H](Cc1ccccc1)C(=O)N[C@@H](CCCN=C(N)N)C(=O)N[C@@H](Cc1ccccc1)C(N)=O (H-GAFSFRF-NH2) |  |  | 2980 nM
22 | N=C(N)NCCC[C@H](NC(=O)[C@H](Cc1ccccc1)NC(=O)[C@H](CCO)NC(=O)[C@H](Cc1ccccc1)NC(=O)CNC(=O)CN)C(=O)N[C@@H](Cc1ccccc1)C(N)=O (H-GGF[hSer]FRF-NH2) |  |  | 374 nM
23 | CC[C@H](NC(=O)[C@H](Cc1ccccc1)NC(=O)CNC(=O)CN)C(=O)N[C@@H](Cc1ccccc1)C(=O)N[C@@H](CCCNC(=N)N)C(=O)N[C@@H](Cc1ccccc1)C(N)=O (H-GGF[Abu]FRF-NH2) |  |  | 355 nM
24 | NC(=O)[C@H](Cc1ccccc1)NC(=O)[C@H](CCCN=C(N)N)NC(=O)[C@H](Cc1ccccc1)NC(=O)[C@H](CO)NC(=O)[C@H](Cc1ccccc1)NC(=O)CNC(=O)CNC(=O)c1ccco1 (2Furoyl-GGFSFRF-NH2) |  |  | 695 nM
25 | N=C(N)NCCC[C@H](NC(=O)[C@H](Cc1ccccc1)NC(=O)[C@H](CO)NC(=O)[C@H](Cc1ccccc1)NC(=O)CNC(=O)CN)C(=O)N[C@@H](Cc1ccccc1)C(=O)N(Cc1ccccc1)Cc1ccccc1 (H-GGFSFRF-NBn2) |  | inactive | 
